≈ marks a conversion by molar mass, not a printed value. Calls of active or inactive are those of the source. No cut-off for these calls is given here.
How the values were obtained:
[1] = Cytotoxicity against human THP1 cells assessed as cell viability at 18.72 ug/ml after 24 hrs by MTT assay relative to control; format: cell-based; conditions: THP-1 cells, read-out: Activity
Method in brief: (§1)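 THP-1 cells (human monocytic line) seeded at 10^4 per well and adhered with phorbol myristate acetate (20 ng/mL). Then given fresh RPMI with 10% foetal calf serum and 2 mM L-glutamine, plus compound by serial double dilution (4.68–150 µg/mL), with DMSO and no-DMSO controls. Incubated 24 or 48 h at 37 °C, 5% CO2. MTT added for 4 h, formazan dissolved in DMSO, A540 read, percentage survival calculated.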

[2] = Cytotoxicity against human THP1 cells assessed as cell viability at 4.68 ug/ml after 48 hrs by MTT assay relative to control; format: cell-based; conditions: THP-1 cells, read-out: Activity; method in brief: as §1
[3] = Cytotoxicity against human THP1 cells assessed as cell viability at 150 ug/ml after 48 hrs by MTT assay relative to control; format: cell-based; conditions: THP-1 cells, read-out: Activity; method in brief: as §1
[4] = Selectivity index, ratio of IC50 for cytotoxicity against human THP1 cells to MIC for Mycobacterium tuberculosis H37Rv; format: toxicity, cell-based; conditions: THP-1 cells, read-out: Selectivity Index
Method in brief: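 THP-1 cells, 10^4/well, adhered with PMA 20 ng/mL, in RPMI with 10 % FCS and 2 mM L-glutamine; exposed to 4.68–150 µg/mL for 24 and 48 h at 37 °C, 5 % CO2; MTT 4 h, formazan in DMSO, A540. Index = THP-1 IC50 divided by H37Rv MABA MIC.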

[5] = test system: Mycobacterium tuberculosis; experiment: Potency index, ratio of streptomycin MIC to compound MIC for antimycobacterial activity against MDR Mycobacterium tuberculosis isolate 591; format: functional
[6] = test system: Mycobacterium tuberculosis; experiment: Antimycobacterial activity against Mycobacterium tuberculosis H37Rv after 10 days by MABA; format: functional; conditions: 240 h
Method in brief: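 MABA in 7H9 medium: log-phase culture passed through 8 µm filter, density set by OD600 and McFarland standards, 1 × 10^6 cells per well with drug dilutions; aerobic incubation 37 °C 10 days, then 0.02 % resazurin, overnight 37 °C. MIC = lowest concentration preventing blue-to-pink change. Triplicate; medium+inoculum and medium-only controls.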

[7] = test system: Mycobacterium tuberculosis; experiment: Potency index, ratio of isoniazid MIC to compound MIC for antimycobacterial activity against MDR Mycobacterium tuberculosis isolate 591; format: functional
[8] = test system: Mycobacterium tuberculosis; experiment: Ratio of MBC to MIC for Mycobacterium tuberculosis H37Rv; format: functional
[9] = test system: Mycobacterium tuberculosis; experiment: Potency index, ratio of ethambutol MIC to compound MIC for antimycobacterial activity against MDR Mycobacterium tuberculosis isolate 591; format: functional
[10] = Cytotoxicity against human THP1 cells assessed as cell viability at 9.36 ug/ml after 24 hrs by MTT assay relative to control; format: cell-based; conditions: THP-1 cells, read-out: Activity; method in brief: as §1
[11] = Cytotoxicity against human THP1 cells assessed as cell viability at 37.48 ug/ml after 48 hrs by MTT assay relative to control; format: cell-based; conditions: THP-1 cells, read-out: Activity; method in brief: as §1
[12] = Cytotoxicity against human THP1 cells assessed as cell viability at 75 ug/ml after 48 hrs by MTT assay relative to control; format: cell-based; conditions: THP-1 cells, read-out: Activity; method in brief: as §1
[13] = test system: Mycobacterium tuberculosis; experiment: Antimycobacterial activity against MDR Mycobacterium tuberculosis isolate 591 after 15 days by MABA; format: functional; conditions: isolate 591, 360 h
Method in brief: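 MABA in 7H9 medium on MDR clinical isolate 591: filtered single-cell suspension, 1 × 10^6 cells per well with drug dilutions, aerobic 37 °C; 0.02 % resazurin added on day 15, overnight 37 °C. MIC = lowest concentration preventing blue-to-pink change. Triplicate; medium+inoculum and medium-only controls.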

[14] = test system: Mycobacterium tuberculosis; experiment: Bactericidal activity against Mycobacterium tuberculosis H37Rv after 4 weeks by MABA; format: functional; conditions: 672 h
[15] = Cytotoxicity against human THP1 cells assessed as cell viability at 4.68 ug/ml after 24 hrs by MTT assay relative to control; format: cell-based; conditions: THP-1 cells, read-out: Activity; method in brief: as §1
[16] = Cytotoxicity against human THP1 cells assessed as cell viability at 75 ug/ml after 24 hrs by MTT assay relative to control; format: cell-based; conditions: THP-1 cells, read-out: Activity; method in brief: as §1
[17] = Cytotoxicity against human THP1 cells assessed as cell viability at 37.48 ug/ml after 24 hrs by MTT assay relative to control; format: cell-based; conditions: THP-1 cells, read-out: Activity; method in brief: as §1
THP-1 = experiment: Cytotoxicity against human THP1 cells assessed as growth inhibition after 24 to 48 hrs by MTT assay; format: cell-based; method in brief: as §1
[18] = Cytotoxicity against human THP1 cells assessed as cell viability at 150 ug/ml after 24 hrs by MTT assay relative to control; format: cell-based; conditions: THP-1 cells, read-out: Activity; method in brief: as §1
[19] = Cytotoxicity against human THP1 cells assessed as cell viability at 9.36 ug/ml after 48 hrs by MTT assay relative to control; format: cell-based; conditions: THP-1 cells, read-out: Activity; method in brief: as §1
[20] = Cytotoxicity against human THP1 cells assessed as cell viability at 18.72 ug/ml after 48 hrs by MTT assay relative to control; format: cell-based; conditions: THP-1 cells, read-out: Activity; method in brief: as §1
[21] = test system: Mycobacterium tuberculosis; experiment: Potency index, ratio of rifampicin MIC to compound MIC for antimycobacterial activity against MDR Mycobacterium tuberculosis isolate 591; format: functional
[22] = molecular target: DNA gyrase subunit B (Escherichia coli) (UniProt P0AES6); experiment: Inhibition of Escherichia coli DNA gyrase-B at 0.66 to 100 uM using relaxed pUC19 DNA as substrate after 1 hr by bromophenol blue dye based agarose gel electrophoresis method
Method in brief: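 E. coli DNA gyrase, 1 unit, with 0.3 µg relaxed pUC19 plasmid in 1X gyrase assay buffer. Compound added as 0.2 µL from 100 µM stock; ciprofloxacin positive control, DMSO solvent control. Incubated 37 °C for 1 h, stopped with 50% glycerol/0.25% bromophenol blue. Run on 1% agarose in 0.5X TBE pH 8.3, 16 h at 30 mA, ethidium bromide stained, UV visualised for supercoiling.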

Structure (SMILES)	viability at 24 h, 18.72 ug/ml [1] [%]	viability at 48 h, 4.68 ug/ml [2] [%]	viability at 48 h, 150 ug/ml [3] [%]	selectivity ratio [4]	MIC [6] [µM]	Ratio [8]	viability at 24 h, 9.36 ug/ml [10] [%]	viability at 48 h, 37.48 ug/ml [11] [%]	viability at 48 h, 75 ug/ml [12] [%]	MIC [13] [µM]	MBC [14] [µM]	viability at 24 h, 4.68 ug/ml [15] [%]	viability at 24 h, 75 ug/ml [16] [%]	viability at 24 h, 37.48 ug/ml [17] [%]	IC50 (THP-1) [µM]	viability at 24 h, 150 ug/ml [18] [%]	viability at 48 h, 9.36 ug/ml [19] [%]	viability at 48 h, 18.72 ug/ml [20] [%]	further results
O=c1cc(-c2ccccc2)c2ccc(OCc3cn([C@@H]4O[C@H](CO)[C@@H](O)[C@H]4O)nn3)cc2o1	100	95	62	75.4	4.4 (≈ 1.99 µg/mL)	4	100	78	70	8.9 (≈ 4.02 µg/mL)	17.7 (≈ 7.99 µg/mL)	100	88	94	> 332	79	93	84	Ratio [5]: 7 - 420; Ratio [7]: 7 - 420; Ratio [9]: 7 - 420; Ratio [21]: 7 - 420
Cc1cc(=O)oc2cc(OCc3cn([C@@H]4O[C@H](CO)[C@@H](O)[C@H]4O)nn3)c(Cl)cc12	–	–	–	–	18.9 (≈ 8.01 µg/mL)	2	–	–	–	18.9 (≈ 8.01 µg/mL)	37.7 (≈ 16 µg/mL)	–	–	–	–	–	–	–	–
O=C(O)c1cn(C2CC2)c2cc(N3CCNCC3)c(F)cc2c1=O	–	–	–	–	–	–	–	–	–	–	–	–	–	–	–	–	–	–	inhibition [22]: Active
Cc1cc(=O)oc2cc(-c3cn([C@@H]4O[C@H](COC(=O)c5ccccc5)[C@@H](OC(=O)c5ccccc5)[C@H]4OC(=O)c4ccccc4)nn3)c(Cl)cc12	–	–	–	–	14.2 (≈ 10 µg/mL)	1.8	–	–	–	14.2 (≈ 10 µg/mL)	25.5 (≈ 18 µg/mL)	–	–	–	–	–	–	–	–
O=C(OC[C@H]1O[C@@H](n2cc(-c3ccc4c(-c5ccccc5)cc(=O)oc4c3)nn2)[C@H](OC(=O)c2ccccc2)[C@@H]1OC(=O)c1ccccc1)c1ccccc1	–	–	–	–	10.9 (≈ 8 µg/mL)	2.25	–	–	–	13.6 (≈ 9.98 µg/mL)	24.5 (≈ 18 µg/mL)	–	–	–	–	–	–	–	–
O=C(OC[C@H]1O[C@@H](n2cc(COc3ccc4ccc(=O)oc4c3)nn2)[C@H](OC(=O)c2ccccc2)[C@@H]1OC(=O)c1ccccc1)c1ccccc1	–	–	–	–	11.6 (≈ 7.98 µg/mL)	2.25	–	–	–	14.5 (≈ 9.97 µg/mL)	26.2 (≈ 18 µg/mL)	–	–	–	–	–	–	–	–
O=C(OC[C@H]1O[C@@H](n2cc(COc3ccc4c(-c5ccccc5)cc(=O)oc4c3)nn2)[C@H](OC(=O)c2ccccc2)[C@@H]1OC(=O)c1ccccc1)c1ccccc1	97	95	64	37.6	5.2 (≈ 3.97 µg/mL)	2	100	74	70	5.2 (≈ 3.97 µg/mL)	10.5 (≈ 8.02 µg/mL)	100	81	81	> 196	66	93	84	Ratio [5]: 7 - 420; Ratio [7]: 7 - 420; Ratio [9]: 7 - 420; Ratio [21]: 7 - 420
O=C(OC[C@H]1O[C@@H](n2cc(-c3ccc4ccc(=O)oc4c3)nn2)[C@H](OC(=O)c2ccccc2)[C@@H]1OC(=O)c1ccccc1)c1ccccc1	–	–	–	–	15.2 (≈ 10 µg/mL)	2	–	–	–	30.4 (≈ 20 µg/mL)	30.4 (≈ 20 µg/mL)	–	–	–	–	–	–	–	–
O=c1ccc2ccc(OCc3cn([C@@H]4O[C@H](CO)[C@@H](O)[C@H]4O)nn3)cc2o1	89	89	55	37.7	10.6 (≈ 3.98 µg/mL)	2.5	91	63	59	15.9 (≈ 5.97 µg/mL)	26.6 (≈ 9.98 µg/mL)	100	68	86	> 400	60	86	84	–
